H69AR inhibit: blocks growth of human H69AR lung tumor cells; AID 598; viability, % at 10 µM; H69AR lung tumor viability, ATP luminescence, 72 h; active compounds read low; 85,000 compounds, 6% hits;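 active = viability at or below 40%; inactive = viability above 40%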;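 note: multidrug resistant small cell line overexpressing MRP-1 efflux transporter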
HUVEC inhibit: blocks proliferation of human endothelial cells. HUVEC proliferation, CellTiter-Glo luminescence, 72 h; active compounds read low. viability, % at 10 µM (by protocol). 86,000 compounds, 1.1% hits;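 active = viability at or below 30%; inactive = viability above 30%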
Lung fibro prol: blocks proliferation of human lung fibroblasts; LL 47 human lung fibroblast viability, ATP luminescence; active compounds read low; viability, % at 10 µM; 85,000 compounds, 1.1% hits; AID 719;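 active = viability at or below 50% in the single dose screen; inactive = viability above 50%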;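 note: compound exposure lasted 72 h before the ATP readout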
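Test system: LL 47 human lung fibroblasts / Quantity: 1,150 cells in each well / Medium: IMEM growth medium with 15% fetal bovine serum / Incubation: 72 h compound exposure at 37 °C after overnight plating / Detection: CellTiter-Glo luminescence measuring cellular ATP / Read-out: % viability versus median cells-only luminescence / Benchmarks: cell-only wells, no compound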
Pyk2 oligo antag: Pyk2 (human) oligomerization antagonism; Q14289; Q293 cells, Pyk2 FERM NanoBiT luminescence; active compounds read low; z-score (the deposit names both 25 µM and 10 µM); 99,000 compounds, 0.83% hits; AID 1347419;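 active = Z-score of -3 or lower, scaled per plate to the spread of control and sample wells; inactive = z-score above -3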;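 note: negative z-score means lost luminescence so less FERM oligomerization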
Target sequence (Q14289 whole entry, looked up): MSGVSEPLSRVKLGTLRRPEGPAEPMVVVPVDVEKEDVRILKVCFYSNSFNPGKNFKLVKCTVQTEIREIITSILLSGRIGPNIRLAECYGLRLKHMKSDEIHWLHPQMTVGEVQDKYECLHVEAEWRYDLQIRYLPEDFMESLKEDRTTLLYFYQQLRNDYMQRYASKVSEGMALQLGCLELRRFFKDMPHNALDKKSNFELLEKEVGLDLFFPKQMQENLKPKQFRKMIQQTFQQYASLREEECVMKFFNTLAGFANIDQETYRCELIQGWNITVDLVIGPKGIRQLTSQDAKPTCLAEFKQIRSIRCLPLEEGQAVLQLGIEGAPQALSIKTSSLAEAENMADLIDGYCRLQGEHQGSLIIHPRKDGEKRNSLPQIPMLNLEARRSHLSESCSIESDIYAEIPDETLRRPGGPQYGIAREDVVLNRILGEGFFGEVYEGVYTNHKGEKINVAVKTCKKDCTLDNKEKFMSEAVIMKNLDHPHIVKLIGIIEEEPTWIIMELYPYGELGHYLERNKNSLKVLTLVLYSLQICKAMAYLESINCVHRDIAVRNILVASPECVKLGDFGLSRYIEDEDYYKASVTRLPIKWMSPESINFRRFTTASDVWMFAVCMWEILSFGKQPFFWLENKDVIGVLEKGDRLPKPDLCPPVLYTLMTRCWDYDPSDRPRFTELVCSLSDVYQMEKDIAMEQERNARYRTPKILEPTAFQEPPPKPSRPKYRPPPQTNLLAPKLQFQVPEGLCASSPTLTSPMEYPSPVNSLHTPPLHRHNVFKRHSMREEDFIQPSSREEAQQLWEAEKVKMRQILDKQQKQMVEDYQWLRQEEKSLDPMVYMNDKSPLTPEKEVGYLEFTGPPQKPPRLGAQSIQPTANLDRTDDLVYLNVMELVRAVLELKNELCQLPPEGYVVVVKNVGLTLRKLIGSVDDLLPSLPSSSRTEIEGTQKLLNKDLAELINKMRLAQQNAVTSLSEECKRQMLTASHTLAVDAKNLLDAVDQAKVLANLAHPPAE
HCT116 PTEN-null: suppresses growth of cells with PTEN deletion. HCT116 PTEN-null viability, CellTiter-Glo, 60 h; active compounds read low. viability, % at 10 µM. 140,000 compounds, 1.2% hits. AID 827;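 active = viability at or below a set limit, 4 SD under the median of all tested compounds, cut at about 3.7% in these data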;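 note: PTEN knockout HCT116 line with beta catenin targeted HCT116 as companion control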
HCT116 bCat-KO: beta-catenin-lacking colon tumor cell growth suppression; AID 818; HCT116 beta-catenin knockout viability, CellTiter-Glo, 60 h; active compounds read low; viability, % at 10 µM; 140,000 compounds, 1.5% hits;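 active = viability at or under a set limit, the compound median less 4 SD, cut at about 6% in these data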
Hits are given with their value; – = inactive; · = no result shown. The sample as a whole holds a higher share of hits than the screen did.

SMILES	H69AR inhibit	HUVEC inhibit	Lung fibro prol	Pyk2 oligo antag	HCT116 PTEN-null	HCT116 bCat-KO
Cc1ccc(-c2nc3cnccn3c2Nc2ccc3c(c2)OCCO3)o1	–	–	–	–	–	–
COc1ccc(C(=O)Nc2ccccc2C(=O)N(Cc2ccco2)C(C(N)=O)C(C)C)cc1 (stereo not given)	5.6	–	42	–	1.0	1.1
COc1ccc(N2C(=O)NC3CC2(C)Oc2ccc(Cl)cc23)cc1OC (stereo not given)	26	–	–	–	–	–
Cc1cccn2c(=O)c3cc(C(=O)NCc4ccco4)c(=N)n(C(C)C)c3nc12	–	–	–	–	–	–
OCCNc1ncnc2c1c(-c1ccccc1)c(-c1ccccc1)n2Cc1ccco1	·	·	·	-3.29	–	–
O=C(Nc1ccc2cn[nH]c2c1)c1ccc(Cl)c(S(=O)(=O)N2CCOCC2)c1	·	·	·	–	–	–
Brc1ccccc1-c1nnc(SCc2nc3ccccc3s2)o1	·	·	·	·	–	–
O=S(=O)(NC1CC1)c1ccc(S(=O)(=O)N2CCCC3(CCCCC3)C2)cc1	32	–	–	–	–	–
CCc1nc(Nc2ccc3c(c2)OCCO3)c2oc3ccccc3c2n1	38	–	–	-3.4	–	–
FC(F)(F)c1cccc(Sc2nc(-c3ccccc3)nnc2C(F)(F)F)c1	·	·	·	–	–	5.3
Cc1ccc(SCc2ccc(C(=O)NCc3ccncc3)cc2)cc1	·	·	·	–	–	–
CCS(=O)(=O)CCSc1nc2ccccc2o1	–	–	–	–	–	–
O=C(CSc1nnc(-c2cccs2)n1-c1cccc(Cl)c1)c1cccc2c1OCCO2	–	–	–	-3.15	–	–
COc1cccc(C(=O)Nc2ccc3nc(N4CCN(c5ncccn5)CC4)cc(C)c3c2)c1OC	·	·	·	·	1.7	2.0
Cc1nc2sccn2c1-c1nc(C2CC2)c(C(=O)c2ccc3c(c2)NC(=O)CO3)s1	–	–	–	·	·	·
COc1ccc(CCN2C(=O)c3[nH]nc(-c4ccccc4O)c3C2c2ccccc2)cc1OC (stereo not given)	39	–	–	-3.1	–	–
O=C(CSc1nnc(-c2ccncc2)o1)NC1C2CC3CC(C2)CC1C3 (stereo not given)	·	·	·	·	–	–
O=C(Cn1cc2c(n1)CCCC2)NCCCN1CCN(c2ccccc2F)CC1	–	–	–	·	–	–
Cc1coc(NC(=O)CSc2nc(-c3ccncc3)cc(C(F)(F)F)c2C#N)n1	38	–	–	–	–	–
COC(=O)CSC1=C(C#N)C(c2ccsc2)CC(=O)N1 (stereo not given)	37.9	–	–	–	–	–
CCOC(=O)c1cnc(-n2nc(C)cc2C)nc1NCCO	–	–	–	–	–	–
Cc1ccc2cc3c(NC(=O)c4ccco4)nn(CC(C)C)c3nc2c1	35.4	–	–	–	–	–
CCCCn1c(/N=C/c2c[nH]c3ccccc23)nc2ccccc21	1.9	–	–	–	–	–
CCOc1cc2[nH]c(=O)n(CC3CCC(C(=O)NC4CCCCC4)CC3)c(=O)c2cc1OCC (stereo not given)	–	30	–	·	·	·
CN1/C(=C\C(=O)c2cccs2)C(C)(C)c2ccccc21	·	·	·	·	–	–
SMILES	H69AR inhibit	HUVEC inhibit	Lung fibro prol	Pyk2 oligo antag	HCT116 PTEN-null	HCT116 bCat-KO
Cc1ccc2nc(NC(=O)c3ccc(-c4nc5ccccc5s4)s3)sc2c1	·	·	·	·	2.5	4.7
CCOc1ccc(C2=Nn3c(nnc3-c3ccccc3OC)SC2)cc1	·	·	·	–	–	–
CCN(CC)C(=O)CSc1nc(OC)cc(=O)[nH]1	·	·	·	·	–	–
CN1CCN(C(=O)c2c(NC(=O)c3ccco3)sc3c2CCC(C(C)(C)C)C3)CC1 (stereo not given)	–	–	–	-4.6	–	–
CC(C)=NNc1nc2sc3c(c2c(=O)[nH]1)CC(C)(C)OC3	·	·	·	·	–	–
CC1CCc2cc(F)ccc2N1C(=O)CSc1nnc2c(n1)[nH]c1ccccc12 (stereo not given)	·	·	·	·	–	–
Cc1cc(C(F)(F)F)n2nc(C)c(-c3ccc(Cl)cc3)c2n1	·	·	·	·	–	–
COc1ccc(C(=O)Nc2ccc(-c3ccc(C)o3)cc2)cc1S(=O)(=O)N1CCOCC1	22	–	–	–	–	5.7
O=C(NC1CCCCC1)C(c1ccc2ncccc2c1)N(Cc1cccs1)C(=O)c1cccs1 (stereo not given)	·	·	·	–	–	–
Cc1cc2cc(CNC(=O)c3ccc(C)c([N+](=O)[O-])c3)ccc2[nH]1	·	·	·	·	–	–
CSc1nnc2n(-c3ccc(C)cc3)c(=O)c3c4c(sc3n12)COC(C(C)C)C4 (stereo not given)	36.2	–	36.6	·	–	–
CCOC(=O)N1CCN(c2nc(C)c3c(n2)CC(C)CC3=O)CC1 (stereo not given)	·	–	–	–	–	–
CC(=O)Nc1ccc(S(=O)(=O)NCc2ccc(C(=O)NC(C)c3ccccc3)cc2)cc1 (stereo not given)	–	–	–	–	–	–
CCOC(=O)C1C(=O)C=C(c2ccc([N+](=O)[O-])cc2)CC1c1ccccc1 (stereo not given)	·	·	·	–	–	–
COc1ccc(C=Nc2cccc3c(=O)[nH][nH]c(=O)c23)c2ccccc12	32	–	–	–	–	–
CCc1nc(SCC(=O)NCc2ccccc2)c2c(=O)n(C)c(=O)n(C)c2n1	27	–	–	·	–	–
COC(=O)/C(=C(/F)Sc1cc(C)c(O)c(C)c1)C(F)(F)F	2.7	23	9.3	–	–	–
CCCCC(=O)Nc1ccc(NC(=O)c2ccccc2[N+](=O)[O-])cc1OC	·	·	·	·	–	–
Cc1ccc(Cn2cccc(NC(=O)c3ccco3)c2=O)cc1	–	–	–	–	–	–
Cc1cc(C)c2nc(/N=C(\N)NC(=O)Nc3ccccc3)nc(C)c2c1	·	·	·	·	–	–
O=C(Sc1nnnn1C1CCCCC1)c1cccs1	35	–	·	·	–	–
CCOC(=O)Nc1ccc2c(c1)N(C(=O)N1CCN(C)CC1)c1ccccc1S2	–	–	–	–	–	–
COc1ccc(C(=O)OCCN2CCOCC2)cc1OC	–	–	–	–	–	–
